Assay results from ChEMBL document CHEMBL1148553, “C8c-C15 monoseco-analogues of the phenanthroquinolizidine alkaloids julandine and cryptopleurine exhibiting potent anti-angiogenic properties” (Bioorg Med Chem Lett, 2006).
pIC50: −log10 of the molar value.

Experiments:
TF-1 = assay: Cytotoxicity against human erythroleukemia TF1 cells; type: functional, cell-based
Outline: (§1)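 Dose-response proliferation assay over 0.16 to 20 µM (final) in tissue-culture plates. Cells were incubated 72 h at 37 °C in 5% CO2, and inhibition was read as Alamar Blue conversion by fluorescence at excitation/emission 544/590 nm.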

BT-20 = assay: Cytotoxicity against human breast carcinoma, BT20 cells; type: functional, cell-based; outline: as §1
MAT-Ly-Lu = assay: Cytotoxicity against rat prostate carcinoma, MatLyLu cells; type: functional, cell-based; outline: as §1
KHOS/NP = assay: Cytotoxicity against human osteosarcoma, KHOS-NP cells; type: functional, cell-based; outline: as §1
A-431 = assay: Cytotoxicity against human epidermoid carcinoma, A431 cells; type: functional, cell-based; outline: as §1
A-375 = assay: Cytotoxicity against human melanoma, A375 cells; type: functional, cell-based; outline: as §1
A549 = assay: Cytotoxicity against human lung carcinoma, A549 cells; type: functional, cell-based; outline: as §1
HCT-15 = assay: Cytotoxicity against human colon carcinoma, HCT15 cells; type: functional, cell-based; outline: as §1
HT-1376 = assay: Cytotoxicity against human bladder carcinoma, HT1376 cells; type: functional, cell-based; outline: as §1
PA-1 = assay: Cytotoxicity against human ovarian teratocarcinoma, PA1 cells; type: functional, cell-based; outline: as §1
HepG2 = assay: Cytotoxicity against human hepatoma, HEPG2 cells; type: functional, cell-based; outline: as §1
HEK293 = assay: Cytotoxicity against HEK293 cells; type: functional, cell-based; conditions: Homo sapiens; outline: as §1
BUD-8 = assay: Cytotoxicity against human fibroblast, BUD8 cells; type: functional, cell-based; outline: as §1
Ramos = assay: Cytotoxicity against human Burkitt lymphoma, RAMOS cells; type: functional, cell-based; outline: as §1
Daudi = assay: Cytotoxicity against human Burkitt lymphoma, DAUDI cells; type: functional, cell-based; outline: as §1
MES-SA = assay: Cytotoxicity against human uterine sarcoma, MES-SA cells; type: functional, cell-based; outline: as §1
MES-SA/Dx5 = assay: Cytotoxicity against human uterine sarcoma, MES-SA-Dx5 cells derived from MES-SA; type: functional, cell-based; outline: as §1
CTLL = assay: Cytotoxicity against murine cytotoxic T cells, CTLL2; type: functional, cell-based; conditions: Mus musculus; outline: as §1
Rattus norvegicus [1] = organism: Rattus norvegicus; assay: Inhibition of blood vessel growth in rat aorta at 100 ug/mL; type: functional
Outline: (§2)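 In vitro angiogenesis assay using rat aorta blood vessel fragments, with compounds dissolved in DMSO. The read-out is percent inhibition of blood vessel growth at each fixed test concentration.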

Rattus norvegicus [2] = organism: Rattus norvegicus; assay: Inhibition of blood vessel growth in rat aorta at 10 ug/mL; type: functional; outline: as §2
Rattus norvegicus [3] = organism: Rattus norvegicus; assay: Inhibition of blood vessel growth in rat aorta at 1 ug/mL; type: functional; outline: as §2
Rattus norvegicus [4] = organism: Rattus norvegicus; assay: Inhibition of blood vessel growth in rat aorta at 0.1 ug/mL; type: functional; outline: as §2
MCF7 = assay: Cytotoxicity against human breast carcinoma, MCF7 cells; type: functional, cell-based; outline: as §1

SMILES	pIC50 (TF-1)	pIC50 (BT-20)	pIC50 (MAT-Ly-Lu)	pIC50 (KHOS/NP)	pIC50 (A-431)	pIC50 (A-375)	pIC50 (A549)	pIC50 (HCT-15)	pIC50 (HT-1376)	pIC50 (PA-1)	pIC50 (BUD-8)	pIC50 (Ramos)	pIC50 (Daudi)	pIC50 (MES-SA)	pIC50 (MES-SA/Dx5)	pIC50 (CTLL)	inhibition at 100 µg/mL (Rattus norvegicus [1]) [%]	inhibition at 10 µg/mL (Rattus norvegicus [2]) [%]	inhibition at 1 µg/mL (Rattus norvegicus [3]) [%]	inhibition at 0.1 µg/mL (Rattus norvegicus [4]) [%]	also measured
COc1ccc(/C(=C\c2ccc(OC)c(OC)c2)CN2CCCC[C@@H]2C)cc1	< 4.70	< 4.70	< 4.70	< 4.70	< 4.70	< 4.70	< 4.70	< 4.70	< 4.70	< 4.70	< 4.70	< 4.70	< 4.70	< 4.70	< 4.70	< 4.70	100	43	68	22	pIC50 (HepG2): < 4.70; pIC50 (HEK293): < 4.70
COc1ccc2c(CN3CCCC[C@@H]3C)cc3cc(OC)c(OC)cc3c2c1	5.14	4.99	4.82	4.91	5.09	5.05	4.95	5.11	5.01	5.13	< 4.70	< 4.70	5.04	5.00	4.93	5.12	100	100	42	17	pIC50 (HepG2): 5.09; pIC50 (HEK293): 4.81
COc1ccc(/C=C(/CN2CCCC[C@@H]2C)c2ccc(O)cc2)cc1OC	< 4.70	< 4.70	< 4.70	< 4.70	< 4.70	< 4.70	< 4.70	< 4.70	< 4.70	< 4.70	< 4.70	< 4.70	< 4.70	< 4.70	< 4.70	< 4.70	100	42	53	31	pIC50 (HepG2): < 4.70; pIC50 (HEK293): < 4.70
COc1ccc(/C(=C\c2ccc(OC)c(OC)c2)CN2CCCC[C@H]2C)cc1	< 4.70	< 4.70	< 4.70	< 4.70	< 4.70	< 4.70	< 4.70	< 4.70	< 4.70	< 4.70	< 4.70	< 4.70	< 4.70	< 4.70	< 4.70	< 4.70	100	62	59	36	pIC50 (HepG2): < 4.70; pIC50 (HEK293): < 4.70
COc1ccc(/C=C(/CN2CCCC[C@H]2C)c2ccc(O)cc2)cc1OC	< 4.70	< 4.70	< 4.70	< 4.70	< 4.70	< 4.70	< 4.70	< 4.70	< 4.70	< 4.70	< 4.70	< 4.70	< 4.70	< 4.70	< 4.70	< 4.70	100	65	43	–	pIC50 (HepG2): < 4.70; pIC50 (HEK293): < 4.70
COc1ccc2c(CN(C)C)cc3cc(OC)c(OC)cc3c2c1	5.17	5.13	4.76	4.77	5.27	5.15	4.77	5.08	5.10	5.38	< 4.70	4.78	4.80	5.04	4.78	5.47	–	100	22	7	pIC50 (MCF7): 4.73
COc1ccc2c(CN3CCCC[C@H]3C)cc3cc(OC)c(OC)cc3c2c1	5.12	4.96	4.82	4.85	5.09	5.00	4.92	5.08	5.02	5.14	< 4.70	4.81	4.92	5.04	5.07	5.09	–	100	48	29	pIC50 (HepG2): 5.14; pIC50 (HEK293): 4.77
COc1cc2cc(CN3CCCC[C@@H]3C)c3ccc(O)cc3c2cc1OC	5.01	4.86	< 4.70	4.81	4.86	4.95	4.78	5.08	5.08	5.10	4.74	4.74	4.87	4.85	4.93	5.04	100	74	58	35	pIC50 (HepG2): 5.08; pIC50 (HEK293): 4.83
COc1cc2cc(CN3CCCC[C@H]3C)c3ccc(O)cc3c2cc1OC	5.08	4.94	< 4.70	4.87	4.70	5.03	4.82	5.10	5.22	–	–	–	–	–	–	5.09	100	85	47	18	–
COc1ccc2ccc3cc(OC)c(OC)cc3c2c1	< 4.70	< 4.70	< 4.70	< 4.70	< 4.70	< 4.70	< 4.70	< 4.70	< 4.70	< 4.70	< 4.70	< 4.70	< 4.70	< 4.70	< 4.70	4.76	83	42	–	–	pIC50 (MCF7): < 4.70
COc1ccc2c3c(c4cc(OC)c(OC)cc4c2c1)C[C@H]1CCCCN1C3 [CRYPTOPLEURINE]	–	8.52	8.52	8.00	8.52	8.52	8.52	8.52	8.40	8.70	8.22	8.52	8.70	8.52	8.52	–	–	–	–	–	pIC50 (MCF7): 8.52
